# Assay outcomes deposited in PubChem by several laboratories.
# UBC13 polyUb = inhibitors of human UBC13 polyubiquitin chain formation | TR-FRET | inhibition, % at 20 µM | actives 0.47% (n = 330,000) | AID 485273; in the data active = inhibition above about 45%, passing the limit was not always enough
# Target sequence (P61088 whole entry, looked up): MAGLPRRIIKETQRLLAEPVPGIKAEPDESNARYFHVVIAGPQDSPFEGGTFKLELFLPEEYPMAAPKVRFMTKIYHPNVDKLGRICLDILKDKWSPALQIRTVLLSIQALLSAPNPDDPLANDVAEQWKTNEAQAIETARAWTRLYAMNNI
# AI-2 QS modul = Vibrio harveyi AI-2 quorum sensing modulation. activity change, % at 7.5 µM. actives 0.4% (n = 300,000). Vibrio harveyi JMH597 AI-2 luminescence/OD600 ratio, 9 h; stronger effect = lower value; strain lacks LuxN and CqsS sensors; 0 = neutral-control median; in the data active = activity change below about -75%, passing the limit was not always enough;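 note: luminescence divided by OD600 gain over 9 h not by final OD600 alone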
# T cruzi repl = T. cruzi replication inhibition; T. cruzi beta-gal in NIH3T3, luminescence, 90 h; inhibition, % (no concentration beside the values); actives 1.4% (n = 300,000);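 active = mean inhibition across valid replicates above about 55%, limit read from the data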;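 note: signal also drops with host cell toxicity which is not excluded here; 0% = plate median of DMSO wells and 100% = zero luminescence signal; higher percent means less beta-gal luminescence so fewer parasites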
#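 Assay system: NIH/3T3 fibroblasts plus reporter T. cruzi. Amount: NIH/3T3 cells, 5,000 per well. Buffer or medium: DMEM, 2% fetal bovine serum. Doses: compound pinned at 50 nL/well, DMSO. Schedule: ≥90 h infection period, 3 h prior cell attachment. Signal: luminescent β-galactosidase signal after 60 min lysis. Read-out: parasite load inhibition, %.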
# pCIP destab = lowers stability of the mouse p/CIP coactivator protein; decrease of EGFP signal, % at 10 µM; F442A p/CIP-EGFP cells, EGFP fluorescence, 16 h; Q05BA5; actives 0.01% (n = 290,000);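 active = EGFP signal decrease of at least 30% at 10 µM or well 3 SD below plate mean, unless failing retest; inactive = the rest, including hits failing retest or dose response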
# PP1 counter = PP1-alpha (human) inhibition in PP5 counter-screen; actives 0.9% (n = 320,000); purified PP1alpha, OMFP fluorescence; inhibition, % at 6.7 µM; P62136;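 active = inhibition above the mean inhibition of all tested compounds plus 3 SD, computed separately for each screening campaign, cut at about 15% in these data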
# PP1 inh confirm = confirmation of human PP1 phosphatase inhibitors; shares compounds with PP1 counter; purified PP1alpha, OMFP substrate fluorescence; inhibition, % at 6.7 µM; actives 52% (n = 1,900);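 active = mean PP1 inhibition above a set limit taken from the earlier primary screen, cut at about 15% in these data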
# PP5 counter = inhibits human PP5 phosphatase in PP1 counter-screen; shares compounds with PP1 counter; purified PP5c, OMFP fluorescence; inhibition, % at 6.7 µM; actives 4% (n = 1,900);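 active = mean PP5 inhibition over triplicate wells above about 9.5% taken from the earlier PP1 screen, limit read from the data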
# Target sequence (P53041 whole entry, looked up): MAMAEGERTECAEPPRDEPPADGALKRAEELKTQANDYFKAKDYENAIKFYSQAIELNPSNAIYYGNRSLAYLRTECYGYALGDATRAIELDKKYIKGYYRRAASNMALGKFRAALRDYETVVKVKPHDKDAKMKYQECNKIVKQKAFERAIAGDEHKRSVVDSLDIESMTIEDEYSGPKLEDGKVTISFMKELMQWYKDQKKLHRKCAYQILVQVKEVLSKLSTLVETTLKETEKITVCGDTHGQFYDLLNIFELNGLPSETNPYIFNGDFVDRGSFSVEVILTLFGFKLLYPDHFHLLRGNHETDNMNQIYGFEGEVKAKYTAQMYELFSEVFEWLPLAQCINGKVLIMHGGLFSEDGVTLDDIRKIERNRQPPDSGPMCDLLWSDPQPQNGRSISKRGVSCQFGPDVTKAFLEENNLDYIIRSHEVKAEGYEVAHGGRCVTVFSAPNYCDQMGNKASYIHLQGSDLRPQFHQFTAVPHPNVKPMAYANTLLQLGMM
# Active calls of the source: *; ? = inconclusive; / = not tested or not shown. Sampled rows, rich in hits. Any-hit rate of the full collection: about 2.8%.
SMILES,UBC13 polyUb,AI-2 QS modul,T cruzi repl,pCIP destab,PP1 counter,PP1 inh confirm,PP5 counter
Nc1ccc(C(=O)c2cccs2)cc1[N+](=O)[O-],-11,14,9,-14,7,/,/
O=C(Nc1nc(-c2ccccn2)cs1)c1ccc2c(c1)OCCO2,-28,13,49,-13,39*,43*,-3
Cc1ccc(/C=N/Nc2ccnc3cc(Cl)ccc23)c(C)c1,0,1,68*,-1,33*,3,2
Cc1ccc(-c2nc(SCC(=O)Nc3cc(S(=O)(=O)N4CCCCC4)ccc3Cl)n[nH]2)cc1,-2,14,-1,-6,5,/,/
CC(C)n1nccc1NC(=O)COC(=O)c1ccc(NC(N)=O)cc1,4,/,/,/,/,/,/
CCOC(=O)c1[nH]c2ccccc2c1CCCN1C(=O)c2ccccc2C1=O,10,15,17,2,32*,25*,1
CN(C(=S)NC(=O)Cc1ccccc1)c1ccccc1,2,22,-36,-3,-4,/,/
Cc1ccc(-n2nc3ccc(NC(=O)/C=C/c4ccco4)cc3n2)cc1,-9,19,-43,5,19*,9,-2
O=c1ccnc(Nc2ccc([N+](=O)[O-])cc2)[nH]1,-4,28,2,/,-2,/,/
CCOc1ccccc1N(CC(=O)Nc1ccccc1C(=O)N1CCOCC1)S(C)(=O)=O,-6,22,-4,-19,0,/,/
C=C(C)CSc1cc(C)nc2c(-c3ccccc3)c(C)nn12,-4,12,36,-15,-3,/,/
CCC(C)C(NC(=O)C1CCC(C)CC1)C(=O)Nc1ccc(OC)cc1 (stereo unspecified),-1,18,-1,-18,3,/,/
COc1cccc(/C=N/Nc2ncnc3c2ncn3Cc2ccccc2)c1O,-26,21,34,-10,20*,27*,-1
CC1CC(=O)c2c(cc3c(-c4c(O)cc(O)c5c(O)c6c(cc45)OC(C)CC6=O)c(O)cc(O)c3c2O)O1 (stereo unspecified),-45,-82*,71*,-8,70*,48*,2
Oc1c(C(Nc2ccccn2)c2ccccn2)ccc2cccnc12 (stereo unspecified),-22,?,55*,-3,72*,76*,0
Cc1cc(C)c2nc(N3C(=O)C(O)=C(C(=O)c4ccco4)C3c3ccc(O)cc3)sc2c1 (stereo unspecified),-20,/,/,/,34*,30*,2
O=C(O)C1C2CCC(O2)C1C(=O)NCc1ccncc1 (stereo unspecified),4,21,-12,-8,20*,15*,26*
C=CCNC(=O)NC(=O)c1csc([N+](=O)[O-])c1,-5,6,27,-8,-5,/,/
Cc1nn(CC(=O)Nc2ccc3c(c2)nc(CCN2CCCCC2)n3C)c(=O)c2ccccc12,10,30,14,-2,-2,/,/
O=c1/c(=C\c2cc([N+](=O)[O-])cc([N+](=O)[O-])c2O)sc2nc3ccccc3n12,-84,/,/,9,18*,26*,3
CC1=C(C(=O)Nc2ccccc2C)C2(CCCC2)C(C(N)=O)C(=O)N1 (stereo unspecified),19,14,/,-1,26*,-5,-6
COc1cc(NS(=O)(=O)c2ccc(Nc3nc(-c4ccccn4)cs3)cc2)nc(OC)n1,-32,6,-5,-10,63*,71*,1
CC1=Cc2ccccc2C(C#N)N1C(=O)c1ccccc1 (stereo unspecified),-11,5,-7,4,-3,/,/
O=C(CSc1ccc(Br)cc1)N1CCN(C(=O)c2ccco2)CC1,0,30,-8,-3,-2,/,/
Cc1cc(C)nc(-n2ncc3c2CC(C)CC3=O)n1 (stereo unspecified),2,27,0,7,-3,/,/
SMILES,UBC13 polyUb,AI-2 QS modul,T cruzi repl,pCIP destab,PP1 counter,PP1 inh confirm,PP5 counter
Cc1ccc(C(C)C)c(OCc2nn(CC(=O)c3ccc(Cl)cc3)c3[n+]2CCCCC3)c1,43,36,86*,5,23*,-18,-1
CCCCC1(C)NC(=O)N(CC(=O)Nc2cc(S(=O)(=O)N3CCOCC3)ccc2Cl)C1=O (stereo unspecified),-14,/,/,/,-6,/,/
O=C(Cc1csc(NC(=O)Nc2ccc(Cl)cc2)n1)NC1CCCC1,0,-3,-4,/,24*,19*,-3
COc1ccc(NC(=O)c2cc(-c3ccco3)nc3ccccc23)cc1S(=O)(=O)N1CCOCC1,23,29,-1,-7,45*,9,-4
COc1ccc(CNc2nc(NCc3ccc(OC)cc3)c3[nH]cnc3n2)cc1,-7,19,-5,-1,18*,6,11*
COc1cccc(C(=O)Nc2cccc(C(=O)NC3=NN(c4c(Cl)cc(Cl)cc4Cl)C(=O)C3)c2)c1,-8,1,-30,3,29*,2,-4
CC1(C)C2CCC1(C)C(NCC(O)COc1ccc(C#N)cc1)C2 (stereo unspecified),-3,7,-14,-8,1,/,/
CCOc1cc(C2C(C(=O)c3ccco3)=C(O)C(=O)N2CCc2ccccc2)ccc1O (stereo unspecified),-4,31,-10,-8,20*,22*,-1
Cc1ccc(N2C(=O)N3[C@H](c4ccc(F)cc4)[C@@H]4C(=O)N(C5CCCCC5)C(=O)[C@@H]4[C@]3(Cc3ccccc3)C2=O)cc1,-33,50,18,-1,5,/,/
Cc1ccc(S(=O)(=O)N2[C@@H](c3cccc(Cl)c3)C(C(=O)O)=CC[C@H]2c2ccc(C(C)C)cc2)cc1,-23,/,/,/,29*,21*,2
O=C(O)C1C2CCC(O2)C1C(=O)Nc1ccc(Br)cc1F (stereo unspecified),/,-4,-19,/,58*,14,21*
O=C(OCc1ccc(Br)cc1)c1ccncc1,5,-2,-8,-4,1,/,/
COC(=O)C(N)Cc1ccc(O)c(O)c1 (stereo unspecified),9,3,2,-3,-3,/,/
Cc1ccc(Cl)cc1NC(=O)CNC(=O)N1CC(=O)Nc2ccccc21,0,10,4,9,-3,/,/
O=c1oc2ccccc2c2c1C(c1ccc(Cl)cc1)Nc1ccc3ccccc3c1-2 (stereo unspecified),-10,20,35,8,-6,/,/
Cc1cc(=O)n2nc(N3CCCC3C(=O)Nc3cccc(Cl)c3C)sc2n1 (stereo unspecified),-7,21,-10,-6,0,/,/
